Measured values taken from ChEMBL document CHEMBL2429747, “Synthesis and biological evaluation of α-galactosylceramide analogues with heteroaromatic rings and varying positions of a phenyl group in the sphingosine backbone” (J Med Chem, 2013).
The source made the active and inactive calls. The rule behind the calls is not given here.

Columns and labels:
[1] = tested on: HMNC; assay: Immunomodulatory activity in wild type C57BL/6 mouse HMNC cells assessed as reduction in IL-17 secretion at 25 nM after 72 hrs by ELISA; assay type: functional, cell-based
In short: (§1)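 Hepatic mononuclear cells from C57BL/6 mice were isolated on Percoll and grown in RPMI-1640 with 10% FBS, L-glutamine and 2-mercaptoethanol. Cells (2 × 10^5) were stimulated 72 h with 25 nM glycolipid. Supernatant cytokines were measured by sandwich ELISA: overnight 4 °C sample incubation, biotinylated antibody, streptavidin-HRP, TMB, A450. Assays were run in triplicate and repeated 2−3 times; mean ± SD.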

[2] = tested on: HMNC; assay: Immunomodulatory activity in wild type C57BL/6 mouse HMNC cells assessed as reduction in IFN-gamma secretion at 25 nM after 72 hrs by ELISA; assay type: functional, cell-based; in short: as §1
[3] = tested on: HMNC; assay: Immunomodulatory activity in wild type C57BL/6 mouse HMNC cells assessed as increase in IL-4 secretion at 25 nM after 72 hrs by ELISA; assay type: functional, cell-based; in short: as §1
[4] = species: Mus musculus; assay: Antiautoimmune disease activity in wild type C57BL/6 mouse experimental autoimmune encephalitis model assessed as reduction in disease pathogenicity at 2 ug, […] as single dose measured up to 30 days; assay type: functional, organism-based
In short: (§2)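 Wild-type B6 mice received 2D2 TCR-transgenic lymphocytes containing 1 × 10^6 Va3.2+Vβ11+ CD4+ T cells via the tail vein. After 24 h, mice were immunized sc in each flank with 200 μg MOG35−55 in incomplete Freund's adjuvant with 200 μg M. tuberculosis. Pertussis toxin was given ip on day 0 and day 2. A single 2 μg dose was mixed into the antigen emulsion at immunization. EAE clinical score was followed; n = 8/group from two experiments, mean ± SEM.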

[5] = tested on: Mus musculus; assay: Immunomodulatory activity in PMA- and ionomycin-stimulated wild type C57BL/6 mouse HMNC cells assessed as reduction in IFN-gamma cytokine in cell culture supernatant at 2 ug, ip administered as single dose measured 22 days post immunization by ELISA relative to vehicle-treated control; assay type: functional, organism-based
In short: (§3)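 Spinal cord mononuclear cells were isolated at day 22 by Percoll gradient and restimulated 4 h with PMA 50 ng/mL plus ionomycin 1 μg/mL. Supernatant cytokines were measured by sandwich ELISA using capture antibody, biotinylated detection antibody, streptavidin-HRP and TMB. Data are mean ± SD of individual mice, n = 3−4/group.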

[6] = tested on: Mus musculus; assay: Immunomodulatory activity in PMA- and ionomycin-stimulated wild type C57BL/6 mouse HMNC cells assessed as reduction in IL-17 cytokine in cell culture supernatant at 2 ug, ip administered as single dose measured 22 days post immunization by ELISA relative to vehicle-treated control; assay type: functional, organism-based; in short: as §3
[7] = tested on: Mus musculus; assay: Immunomodulatory activity in PMA- and ionomycin-stimulated wild type C57BL/6 mouse HMNC cells assessed as inhibition of Th17 differentiation of MOG-specific CD4+ T cells at 2 ug, ip administered as single dose measured 22 days post immunization by brefeldin A staining-based flow cytometric analysis; assay type: functional, organism-based
In short: (§4)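 At 22 days post-immunization, mice were perfused with cold PBS. Lumbar spinal cord was minced, digested and homogenized, and mononuclear cells were taken from the 30−70% Percoll interface. Cells were restimulated 4 h with PMA 50 ng/mL and ionomycin 1 μg/mL, with brefeldin A 1 μg/mL for the last 2 h. Cells were surface-stained, fixed in 4% PFA, permeabilized with Triton buffer, stained for CD4, IL-17 and IFN-γ, and analyzed by flow cytometry.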

[8] = tested on: Mus musculus; assay: Immunomodulatory activity in PMA- and ionomycin-stimulated wild type C57BL/6 mouse HMNC cells assessed as inhibition of Th1 differentiation of MOG-specific CD4+ T cells at 2 ug, ip administered as single dose measured 22 days post immunization by brefeldin A staining-based flow cytometric analysis; assay type: functional, organism-based; in short: as §4
[9] = species: Mus musculus; assay: Antiautoimmune disease activity in wild type C57BL/6 mouse experimental autoimmune encephalitis model assessed as delay in disease onset at 2 ug, […] as single dose measured up to 30 days; assay type: functional, organism-based; in short: as §2
[10] = tested on: Mus musculus; assay: In vivo immunomodulatory activity in wild type C57BL/6 mouse assessed as IL-4 level in serum at 2 ug, iv administered as single dose measured at >2 hrs; assay type: functional, organism-based
In short: (§5)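 Mice were given a single intravenous injection of 2 μg glycolipid, and serum was collected at set times after injection. Serum cytokines were measured by sandwich ELISA: plates coated with anti-cytokine antibody and blocked with 1% BSA, serum incubated overnight at 4 °C, then biotinylated antibody, streptavidin-HRP and TMB, with absorbance read at 450 nm.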

[11] = tested on: Mus musculus; assay: In vivo immunomodulatory activity in wild type C57BL/6 mouse assessed as decrease in IFN-gamma level in serum at 2 ug, iv administered as single dose measured after 12 to 24 hrs; assay type: functional, organism-based; in short: as §5
[12] = tested on: Mus musculus; assay: In vivo immunomodulatory activity in wild type C57BL/6 mouse assessed as IL-4 level in serum at 2 ug, iv administered as single dose measured at 2 hrs; assay type: functional, organism-based; in short: as §5
[13] = tested on: Mus musculus; assay: Antiautoimmune disease activity in wild type C57BL/6 mouse experimental autoimmune encephalitis model assessed as reduction in mononuclear cells infiltration into white matter at 2 ug, ip administered as single dose measured on day 18 post immunization by H & E staining-based analysis relative to vehicle-treated control; assay type: functional, organism-based
[14] = tested on: Mus musculus; assay: In vivo immunomodulatory activity in wild type C57BL/6 mouse assessed as decrease in IL-17 level in serum at 2 ug, iv administered as single dose measured at 12 to 24 hrs; assay type: functional, organism-based; in short: as §5

Row | SMILES | Activity [1] | Activity [2] | Activity [3] | Activity [4] | Activity [5] | Activity [6] | Activity [7] | Activity [8] | Activity [9] | Activity [10] | Activity [11] | Activity [12] | Activity [13] | Activity [14]
1 | CCCCCCCCCCCCCCCCCCCCCCCCCC(=O)N[C@@H](CO[C@H]1O[C@H](CO)[C@H](O)[C@H](O)[C@H]1O)[C@H](O)[C@H](O)c1cnn(Cc2ccc(CCCCCC)cc2)c1 | Active | Active | Active |  |  |  |  |  |  |  |  |  |  | 
2 | CCCCCCCCCCCCCCCCCCCCCCCCCC(=O)N[C@@H](CO[C@H]1O[C@H](CO)[C@H](O)[C@H](O)[C@H]1O)[C@H](O)[C@H](O)CCCCCCCCCCCCCC |  |  |  | Active | inactive | inactive | inactive | inactive | inactive | inactive | inactive | Active |  | 
3 | CCCCCCCCCCCCCCCCCCCCCCCCCC(=O)N[C@@H](CO[C@H]1O[C@H](CO)[C@H](O)[C@H](O)[C@H]1O)[C@H](O)[C@H](O)c1cnn(CCCCc2ccc(CCC)cc2)c1 | Active | Active | Active |  |  |  |  |  |  |  |  |  |  | 
4 | CCCCCCCCCCCCCCCCCCCCCCCCCC(=O)N[C@@H](CO[C@H]1O[C@H](CO)[C@H](O)[C@H](O)[C@H]1O)[C@H](O)[C@H](O)c1cnn(CCCCCCc2ccc(C)cc2)c1 | Active | Active | Active |  |  |  |  |  |  |  |  |  |  | 
5 | CCCCCCCCCCCCCCCCCCCCCCCCCC(=O)N[C@@H](CO[C@H]1O[C@H](CO)[C@H](O)[C@H](O)[C@H]1O)[C@H](O)[C@H](O)c1cnn(CCCCCCCc2ccccc2)c1 | Active | Active | Active |  |  |  |  |  |  |  |  |  |  | 
6 | CCCCCCCCCCCCCCCCCCCCCCCCCC(=O)N[C@@H](CO[C@H]1O[C@H](CO)[C@H](O)[C@H](O)[C@H]1O)[C@H](O)[C@H](O)c1cnn(CCCCCc2ccc(CC)cc2)c1 | Active | Active | Active |  |  |  |  |  |  |  |  |  |  | 
7 | CCCCCCCCCCCCCCCCCCCCCCCCCC(=O)N[C@@H](CO[C@H]1O[C@H](CO)[C@H](O)[C@H](O)[C@H]1O)[C@H](O)[C@H](O)c1cnn(CCCc2ccc(CCCC)cc2)c1 | Active | Active | Active | Active | Active | Active | Active | Active | Active | inactive | inactive | Active | Active | Active
8 | CCCCCCCCCCCCCCCCCCCCCCCCCC(=O)N[C@@H](CO[C@H]1O[C@H](CO)[C@H](O)[C@H](O)[C@H]1O)[C@H](O)[C@H](O)c1cnn(CCc2ccc(CCCCC)cc2)c1 | inactive | inactive | inactive |  |  |  |  |  |  |  |  |  |  | 
